{"source": "paper PMC6007853", "about": "(Biochemistry, 2018)", "key": {"[1]": {"biological_target": "Kv1.4 (Homo sapiens, UniProt P22459)", "sequence (P22459 whole entry)": "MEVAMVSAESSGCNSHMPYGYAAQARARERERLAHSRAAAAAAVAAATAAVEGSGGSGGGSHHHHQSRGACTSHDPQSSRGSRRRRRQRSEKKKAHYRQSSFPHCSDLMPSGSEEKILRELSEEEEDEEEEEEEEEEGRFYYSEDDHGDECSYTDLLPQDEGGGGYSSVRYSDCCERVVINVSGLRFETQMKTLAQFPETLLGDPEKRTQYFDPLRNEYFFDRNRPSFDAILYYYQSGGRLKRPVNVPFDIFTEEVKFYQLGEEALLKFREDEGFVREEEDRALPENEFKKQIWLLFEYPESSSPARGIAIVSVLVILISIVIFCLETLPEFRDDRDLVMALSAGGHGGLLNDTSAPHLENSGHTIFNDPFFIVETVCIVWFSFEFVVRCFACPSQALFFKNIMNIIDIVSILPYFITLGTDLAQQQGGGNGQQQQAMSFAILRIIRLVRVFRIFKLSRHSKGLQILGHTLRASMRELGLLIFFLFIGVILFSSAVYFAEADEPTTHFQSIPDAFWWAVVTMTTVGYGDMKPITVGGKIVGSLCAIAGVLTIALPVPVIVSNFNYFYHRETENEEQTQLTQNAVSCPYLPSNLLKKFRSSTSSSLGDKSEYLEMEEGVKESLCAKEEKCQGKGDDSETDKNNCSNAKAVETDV", "assay_type": "cell-based", "conditions": "for τact / τinact: voltage step from −100 mV to 0 mV, double exponential fit; for Kv1.4 / Kv channel inhibition (in words): highest concentrations tested", "in_short": "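Kv1.4 expressed under tetracycline induction in a CHO-K1 line and recorded by automated whole-cell voltage clamp. Voltage steps went from −100 mV to 0 mV. A double exponential was fitted to current rise and decay to obtain τact and τinact. Kd values were fitted from these, n = 9, SEM. IC50 came from the best fit of peak-current inhibition ± standard deviation of the parameter fit.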"}, "[2]": {"system": "Gramicidin A (gA) channel", "assay": "Gramicidin A based fluorescence quench assay", "assay_type": "biochemical", "conditions": "highest concentration tested", "in_short": "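ANTS was loaded into large unilamellar vesicles containing gramicidin A, and Tl+ was added to the suspension. Intravesicular ANTS quenching was followed over time, with nine individual repeats per trace. The initial quench rate gave the Tl+ influx rate. gA2 is the compound concentration that doubles that rate. Where gA2 was not obtained, the highest concentration tested is given.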"}}, "note": "“Also recorded” adds a separate entry of the source. Like-named read-outs stand apart in the source and are kept apart here.", "data": [{"smiles": "NCCc1c(SSc2[nH]c3cc(Br)ccc3c2CCN)[nH]c2cc(Br)ccc12", "note": "[1a, 6-bromo-2-mercaptotryptamine dimer]", "values": [{"measurement": "τact", "setting": "[1]; 1.5 μM BrMT", "result": "2.54 ± 0.02"}, {"measurement": "τinact", "setting": "[1]; 1.5 μM BrMT", "result": "136.6 ± 0.6"}, {"measurement": "τact", "setting": "[1]; 3 μM BrMT", "result": "3.17 ± 0.03"}, {"measurement": "τinact", "setting": "[1]; 3 μM BrMT", "result": "181 ± 2"}, {"measurement": "τact", "setting": "[1]; 6 μM BrMT", "result": "4.2 ± 0.4"}, {"measurement": "τinact", "setting": "[1]; 6 μM BrMT", "result": "300 ± 20"}, {"measurement": "Kv1.4 / Kv channel inhibition (in words)", "setting": "[1]", "result": "strongly inhibit"}]}, {"smiles": "Cc1ccc2c(CCN)c(SSc3[nH]c4cc(C)ccc4c3CCN)[nH]c2c1", "note": "[compound 7]", "values": [{"measurement": "Kv1.4 / Kv channel inhibition (in words)", "setting": "[1]", "result": "strongly inhibit"}]}, {"smiles": "NCCc1c(SSc2[nH]c3ccc(Br)cc3c2CCN)[nH]c2ccc(Br)cc12", "note": "[compound 8]", "values": [{"measurement": "Kv1.4 / Kv channel inhibition (in words)", "setting": "[1]", "result": "strongly inhibit"}, {"measurement": "gA assay activity / bilayer perturbation (in words)", "setting": "[2]", "result": "complete inactivity; also recorded: does not perturb bilayers"}]}, {"smiles": "NCCc1c(COCc2[nH]c3cc(Br)ccc3c2CCN)[nH]c2cc(Br)ccc12", "note": "[compound 14]", "values": [{"measurement": "Kv1.4 / Kv channel inhibition (in words)", "setting": "[1]", "result": "strongly inhibit"}, {"measurement": "IC50", "setting": "[1]; read-out: IC50 (potency against Kv1.4)", "result": 2.7, "unit": "µM"}]}]}
